Most compounds without a hit are left out; they make up all but 2.2% or so of the library.
CHRM1 agonist = human M1 muscarinic receptor agonism; CHO-K1 hM1, Fluo-8 calcium fluorescence, agonist mode; 0% DMSO, 100% acetylcholine EC100; activation, % at 3 µM; hit rate 0.33% among 360,000;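 active = activation above the run's mean compound activation plus 3 SD, cut at about 16% in these data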;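 also: peak over basal fluorescence ratio within a 140 s kinetic read after compound addition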
Target sequence (P11229 whole entry, looked up): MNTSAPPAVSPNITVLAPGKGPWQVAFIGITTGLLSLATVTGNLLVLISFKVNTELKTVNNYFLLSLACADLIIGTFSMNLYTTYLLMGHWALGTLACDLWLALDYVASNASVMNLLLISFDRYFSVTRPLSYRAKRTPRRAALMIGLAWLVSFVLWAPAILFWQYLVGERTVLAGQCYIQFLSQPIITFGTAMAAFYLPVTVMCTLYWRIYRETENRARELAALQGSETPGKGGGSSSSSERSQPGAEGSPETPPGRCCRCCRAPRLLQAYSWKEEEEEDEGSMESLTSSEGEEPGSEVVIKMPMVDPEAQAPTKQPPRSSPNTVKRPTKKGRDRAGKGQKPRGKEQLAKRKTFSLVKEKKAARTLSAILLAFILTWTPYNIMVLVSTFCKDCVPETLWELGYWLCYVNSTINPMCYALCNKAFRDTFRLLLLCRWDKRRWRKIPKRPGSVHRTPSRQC
CHRM5 agonist = CHRM5 agonism in calcium assay | P08912 | CHO-K1 hM5 cells, Fluo-8 calcium fluorescence; 0% DMSO wells, 100% maximal acetylcholine response | activation, % at 3 µM | hit rate 0.19% among 360,000;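 active = activation above the run's mean over test compounds plus 3 SD, cut at about 23% in these data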;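 also: signal is peak over basal fluorescence ratio across the kinetic read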
CHRM5 PAM = CHRM5 positive allosteric modulation; CHO-K1 hM5, Fluo-8 calcium, ACh EC20 PAM; 0% = ACh EC20, 100% = ACh EC100; hit rate 0.3% among 360,000; activation, % at 3 µM;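 active = activation above the run cutoff, the mean activation of all test compounds plus 3 SD, cut at about 18% in these data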
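Probe or stimulus: acetylcholine, EC20 level; Assay system: human M5 receptor in CHO-K1 cells; Schedule: compound preincubation 140 s before EC20 acetylcholine addition; Technique: intracellular calcium via Fluo-8 fluorescence; Dosing: single-point, 3 µM nominal; Read-out basis: percent activation from peak-over-basal fluorescence ratio, scaled EC20-to-EC100 acetylcholine; Repeats: one well per compound, no replicates.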
M5 antag = CHRM5 antagonism in calcium assay; P08912; CHO-hM5 cells, Fluo-8 calcium fluorescence, ACh EC80; inhibition, % at 3 µM; hit rate 0.59% among 360,000;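 active = inhibition above a per-plate cutoff, the mean of that plate's test compounds plus 3 SD, cut at about 27% in these data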;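 also: 0% = acetylcholine EC80 with DMSO and 100% = DMSO without agonist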
CHRM1 PAM = positive allosteric modulators of human M1 muscarinic receptor | AID 588819 | hit rate 0.088% among 360,000 | P11229 | CHO-K1 hM1, Fluo-8 calcium fluorescence, ACh EC20; 0% = ACh EC20, 100% = maximal ACh | activation, % at 3 µM; in the data active = activation above about 19%, passing the limit was not always enough
M1 antag = human CHRM1 antagonism; inhibition, % at 3 µM; P11229; CHO-K1 hM1, Fluo-8 calcium fluorescence, ACh EC80 antagonist; hit rate 1.3% among 360,000;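 active = percent inhibition above its own plate's cutoff, namely the mean of that plate's compound wells plus 3 SD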;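 also: peak over basal fluorescence ratio during 140 s after agonist addition; 0% = ACh EC80 plus DMSO and 100% = DMSO alone without agonist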
Numbers without * were called inactive.

SMILES	CHRM1 agonist	CHRM5 agonist	CHRM5 PAM	M5 antag	CHRM1 PAM	M1 antag
CCN(CC)CCN1c2ccccc2Sc2ccccc21	-5	-7	-18	99*	-24	100*
COc1ccc(NC(=O)c2ccco2)c2ccccc12	-3	1	2	2	6	-13
O=C(/C=C1\NC2(CCCC2)Cc2ccccc21)C(=O)N/N=C/c1ccccc1O	-4	-4	0	-7	8	-11
CC(C)Cn1c(N)c(C=O)c(=O)n(C)c1=O	-5	6	18*	2	8	-3
Cc1nc2c(cnn2-c2ccccc2Cl)c(=O)n1-c1ccc(C(C)C)cc1	-1	2	-6	5	5	-3
O=C(CCCn1c(=O)[nH]c2ccsc2c1=O)N1CCCCC1	1	-6	26*	2	10	-6
COc1ccc(CN2CCC(C(=O)c3cccc(Cl)c3)CC2)cc1	-8	-8	-8	19	4	-9
COc1cccc(-c2sc3ccccc3c2-c2ccc(OCCN(C)C)cc2)c1	-2	-7	-15	22	-2	17
COc1ccccc1N(C(C)=O)C1=C(Cl)C(=O)c2ccccc2C1=O	-6	1	-8	35*	-11	33
COc1cc(CN2CCN(C(O)(c3ccccc3)c3ccccc3)CC2)cc(OC)c1OC	-9	-21	-30	-5	-28	62*
COc1ccc2c(c1)C(C)(Cc1ccc(C(=O)c3ccccc3)cc1)C(=O)N2 (configuration not stated)	4	3	-6	7	-1	1
COc1ccc(C(=O)Nc2cccc(C)n2)cc1S(=O)(=O)N1CCCc2ccccc21	-3	-5	-21	13	-10	15
CCOC(=O)C1CCCN(Cc2c(C(=O)N3CCCCC3)nc3c(C)cccn23)C1 (configuration not stated)	10	4	-4	6	4	-5
CCOC(=O)Nc1ccc2c(c1)N(C(=O)N1CCN(C)CC1)c1ccccc1S2	-5	-7	-18	60*	-23	97*
COc1cccc(Nc2nc(C(N)Cc3ccc(Cl)cc3)cs2)n1 (configuration not stated)	12	49*	1	13	11	-2
Cc1cccc(NC(=O)CNC(=O)c2ccc3nc[nH]c3c2)c1C	-1	1	1	2	9	2
CCOC(=O)c1ccc(N2Cc3ccccc3C2=N)cc1	-6	-11	-1	-1	-21	70*
CN(C)c1ccc(NC(=O)CN2CCC(N3CCCCC3)CC2)cc1	-2	-3	24*	0	8	-11
O=C1NC[C@H](c2ccccc2)OC(=O)[C@H](Cc2ccc(F)cc2)C/C=C\C[C@H]1CC(=O)N(CCO)Cc1ccccc1	1	2	-31	15	-21	42*
O=C(CC12CC3CC(CC(Br)(C3)C1)C2)NC1CCCC1	-15	-9	-16	19	-37	55*
Cc1ccc(S(=O)(=O)NNc2nc3ccccc3nc2C(F)(F)F)cc1	50*	3	1	6	0	-5
Cn1cc(Cl)c(C(=O)Nc2nc3ccc([N+](=O)[O-])cc3s2)n1	-4	0	22*	14	17	-7
CC(N)c1csc(Nc2nncc3ccccc23)n1 (configuration not stated)	-9	4	-2	3	9	102*
CCCCCCCCCCn1c2c(c(=N)c3c1CCC3)CCC2	-1	-3	-20	39*	-12	35*
Cc1ccc(/C=C2\SC(=S)N(/N=C/c3cc([N+](=O)[O-])ccc3O)C2=O)o1	-4	1	-8	5	-3	2
SMILES	CHRM1 agonist	CHRM5 agonist	CHRM5 PAM	M5 antag	CHRM1 PAM	M1 antag
O=S(=O)(NC1CCN(Cc2ccccc2)CC1)c1ccc(Cl)cc1	-7	-18	-14	-4	-24	52*
CC(C)N(C(=O)COC(=O)c1cccc(N(C)C)c1)c1ccccc1	-6	-1	-6	11	-3	7
COC(=O)c1cccc(C23CC4(C2)[C@H](CN(Cc2cccnc2)[C@@H]4c2ccccc2)C3c2ccc(Cl)nc2)c1 (some centres not stated)	-11	-4	-11	1	1	4
Cc1occc1-c1nnc(SCC(=O)Nc2nc(C(C)(C)C)cs2)o1	-1	6	-23	30*	-24	51*
Cc1oc(S(=O)(=O)N(C)C)cc1C(=O)Nc1ccc(Cl)cc1	0	2	-10	14	4	-9
CCOC(=O)C1CN(S(=O)(=O)c2ccccc2)C1	-3	0	2	3	3	-5
COc1ccc(NC(=O)CSC2=C(C#N)C(c3ccco3)C3=C(CCCC3=O)N2)c(OC)c1 (configuration not stated)	0	-5	-13	42*	3	-19
CC1CCCC(NC(=O)CCNC(=O)c2ccc([N+](=O)[O-])cc2)C1C (configuration not stated)	1	-4	1	6	10	-13
CCNC(=O)C1(C)CCN(C(=O)c2ccc(OC)c(OC)c2)C1 (configuration not stated)	-1	0	1	-2	6	-13
CCOC(=O)CSc1ccc(C(=O)NCCN2CCOCC2)cc1[N+](=O)[O-]	-6	0	-9	13	-24	47*
C=CCNC(=O)c1ccc(C2SCC(=O)N2Cc2ccccc2)cc1 (configuration not stated)	-7	-17	-5	5	-12	16
CC(C)(C(=O)N1CCC1(C)C(=O)NC1Cc2ccccc2C1)c1ccccc1 (configuration not stated)	-5	0	-1	-3	-9	1
O=C(Nc1ccc(Oc2ccccc2)nc1)C1CCN(Cc2cccc(F)c2)CC1	3	-4	-13	31*	3	-1
c1ccc(-c2ccccc2OCCCCN2CCCCC2)cc1	-11	-6	-10	7	-26	32*
Cc1cc(-c2nnc(SCC(=O)Nc3ccccc3C(F)(F)F)o2)c(C)n1-c1ccccc1	17*	23	-9	1	-8	-12
Cc1cc(C(C)(C)C)c(OC(=O)[C@@H]2OC(c3ccccc3)=C[C@H]2c2ccccc2)c(C(C)(C)C)c1	-5	0	0	8	-2	-1
COc1ccc(NS(=O)(=O)c2ccc(N3CCCCC3)c(N)c2)cc1	-1	7	-7	15	-13	36*
CN1CCC2(CC1)N=C(c1ccc(F)cc1)C(=S)N2C(=O)c1ccccc1	-7	-8	-19	40*	-26	45*
O=C(N1CCN(CCO)CC1)N1c2ccccc2C=Cc2ccccc21	-6	-12	-10	5	-15	31*

Compound activity: PubChem BioAssay, The Scripps Research Institute Molecular Screening Center
